Among the data in PubChem BioAssay AID652011 (Sanford-Burnham Center for Chemical Genomics, 2013) are inhibition values, retold here.

Each structure is given as a SMILES string. “And” between values parts separate entries of the source, which are not always exact repeats. Equal values may be shown once.

Sequence of Hypoxia-inducible factor 1-alpha (Homo sapiens) (Q16665 whole entry, looked up): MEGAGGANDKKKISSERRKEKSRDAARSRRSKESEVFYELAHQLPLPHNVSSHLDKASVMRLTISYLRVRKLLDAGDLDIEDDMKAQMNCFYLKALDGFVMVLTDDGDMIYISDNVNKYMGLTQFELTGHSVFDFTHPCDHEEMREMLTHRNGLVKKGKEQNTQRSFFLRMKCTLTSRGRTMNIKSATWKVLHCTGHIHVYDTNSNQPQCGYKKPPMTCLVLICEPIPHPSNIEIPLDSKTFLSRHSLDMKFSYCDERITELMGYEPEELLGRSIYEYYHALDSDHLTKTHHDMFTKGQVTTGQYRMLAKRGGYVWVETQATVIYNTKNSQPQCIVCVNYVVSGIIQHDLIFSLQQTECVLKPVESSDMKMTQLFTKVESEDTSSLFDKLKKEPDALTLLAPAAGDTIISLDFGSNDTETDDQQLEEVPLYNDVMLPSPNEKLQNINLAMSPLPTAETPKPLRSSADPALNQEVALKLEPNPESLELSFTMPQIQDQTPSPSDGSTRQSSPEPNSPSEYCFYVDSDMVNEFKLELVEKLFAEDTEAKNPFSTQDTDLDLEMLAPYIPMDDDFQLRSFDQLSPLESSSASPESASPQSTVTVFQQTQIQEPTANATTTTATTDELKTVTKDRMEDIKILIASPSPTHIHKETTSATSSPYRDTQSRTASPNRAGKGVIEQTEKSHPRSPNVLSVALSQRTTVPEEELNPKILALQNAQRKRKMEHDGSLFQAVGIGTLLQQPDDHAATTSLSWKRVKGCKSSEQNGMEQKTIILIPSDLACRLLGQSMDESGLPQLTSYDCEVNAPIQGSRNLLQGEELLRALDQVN

The assay deals with Hypoxia-inducible factor 1-alpha (Homo sapiens) (UniProt Q16665). As to the kind of experiment: HIF reporter inhibition across pancreatic and renal lines – cell-based, luminescence, MIAPaCa-2, 786-0, panel, SAR follow-up (AID 652011). The settings on record: MIAPaCa-2/PANC HIF reporter, luciferase luminescence, desferoxamine, overnight, HIF1a, run 1; at 99 µM (top of the series). In outline:
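Detection: luminescence, One-Glo; Reagent: desferoxamine; Incubation: overnight seeding and compound exposure, 37 °C, 5% CO2, 10-min detection.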
With `CCNC(=O)CCc1nc(-c2ccccc2)no1`, the inhibition (in general, the relative decrease from the control value, in per cent) was -39.4%.

As to `CC(C)NC(=O)CCc1nc(-c2ccc(C(C)(C)C)cc2)no1`, the inhibition stood at 17.3%.

In the case of `COc1cccc(NC(=O)CCc2nc(-c3ccc(C(C)(C)C)cc3)no2)c1`, the inhibition was 74.5%.

For `CCC(C)NC(=O)CCc1nc(-c2ccc(C(C)C)cc2)no1` (stereo not given), the inhibition was -41.9%.

Turning to `CCOc1ccccc1NC(=O)CCc1nc(-c2ccc(C(C)(C)C)cc2)no1`, the inhibition amounted to 54.8%.

Consider `CC(C)(C)c1ccc(-c2noc(CCC(=O)NCC3CCCO3)n2)cc1` (stereo not given), for which the inhibition is -24.5%.

In the case of `CCNC(=O)CCc1nc(-c2cccc(OC)c2)no1`, the inhibition was -42.1%.

`CCNC(=O)CCc1nc(-c2ccccc2Cl)no1`: the inhibition was -17.5%.

With `CCc1ccc(-c2noc(CCC(=O)NC(C)CC)n2)cc1` (stereo not given), the inhibition is -51.7%.

`CC(C)(C)NC(=O)CCc1nc(-c2ccccc2)no1`: the inhibition was -47.1%.

In the case of `COc1ccccc1NC(=O)CCc1nc(-c2ccc(C(C)(C)C)cc2)no1`, the inhibition amounted to 67.6%.

Regarding `CC(C)(C)c1ccc(-c2noc(CCC(N)=O)n2)cc1`, the inhibition was 8.32% and -17.9%.

Consider `CCCCc1ccc(-c2noc(CCC(=O)NC)n2)cc1`, for which the inhibition was -40.2%.

With `CC(C)CNC(=O)CCc1nc(-c2ccc(C(C)(C)C)cc2)no1`, the inhibition was -21.6%.

Regarding `CCNC(=O)CCc1nc(-c2ccc(CC)cc2)no1`, the inhibition is -35.2%.

Take `CCNC(=O)CCc1nc(-c2ccc(C(C)C)cc2)no1`: the inhibition was -33%.

`CC(C)c1ccc(-c2noc(CCC(=O)NC(C)(C)C)n2)cc1`: the inhibition was -0.968%.

`CNC(=O)CCc1nc(-c2ccc(C(C)(C)C)cc2)no1`: the inhibition was determined as 21.1%.

Consider `CC(C)c1ccc(-c2noc(CCC(=O)NC3CC3)n2)cc1`, for which the inhibition was -58.4%.

With `CC(C)(C)c1ccc(-c2noc(CCC(=O)N3CCOCC3)n2)cc1`, the inhibition was -34.2%.

In the case of `CNC(=O)CCc1nc(-c2ccc(OC)cc2)no1`, the inhibition is -51.1%.

In the case of `CC(C)(C)c1ccc(-c2noc(CCC(=O)Nc3cccnc3)n2)cc1`, the inhibition stood at 98.9%.

Regarding `O=C(O)CCc1nc(-c2ccccc2)no1`, the inhibition was 4.64%.

For the compound `CCNC(=O)CCc1nc(-c2ccc(OCC)cc2)no1`, the inhibition is -79.8%.

For the compound `CC(C)(C)c1ccc(-c2noc(CCC(=O)Nc3ccccc3)n2)cc1`, the inhibition was determined as 43%.

As for `CCCCc1ccc(-c2noc(CCC(=O)NC(C)CC)n2)cc1` (stereo not given), the inhibition was found to be 29.2%.

For `CN(C)C(=O)CCc1nc(-c2ccc(C(C)(C)C)cc2)no1`, the inhibition is -59.6% and -77.5%.

With `COC(=O)CCc1nc(-c2ccc(C(C)(C)C)cc2)no1`, the inhibition came out at 92.2%.

As for `CC(C)(C)c1ccc(-c2noc(CCC(=O)Nc3cccc([N+](=O)[O-])c3)n2)cc1`, the inhibition was 96.4%.

For the compound `CCNC(=O)CCc1nc(-c2c(Cl)cccc2Cl)no1`, the inhibition worked out at 13.2%.
